Laboratory results taken from ChEMBL document CHEMBL2429868, “Structural optimization of quinolon-4(1H)-imines as dual-stage antimalarials: toward increased potency and metabolic stability” (J Med Chem, 2013).
Values after ≈ are worked out from the molar mass of the structure shown. Active and inactive are the calls of the source. The rule behind the calls is not given here.

Assays:
[1] = tested on: Plasmodium berghei; test: Antiplasmodial activity against liver stage of Plasmodium berghei infected in human HuH7 cells assessed as parasite growth inhibition incubated for 1 hr prior to parasite infection measured after 48 hrs; format: functional, organism-based; conditions: Huh-7, Liver
Outline: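 Huh-7 cells (12 × 10^3/well) seeded the day before, given compound (10 mM MeOH stock diluted in medium) 1 h before adding 10 000 P. berghei PbGFP-Luccon sporozoites/well from mosquito salivary glands, then spun 1700g 5 min. Medium with compound renewed at 24 h. Luminescence read 48 h post-infection; IC50 by nonlinear regression of normalized dose–response.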

[2] = tested on: HEK-293T; test: Cytotoxicity against HEK293T cells; format: cell-based; conditions: Homo sapiens
Outline: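 HEK293T seeded the day before in RPMI 1640 with 10% FBS, penicillin/streptomycin and 2 mM L-glutamine. Serial dilutions from DMSO were added for 48 h at 37 °C, 5% CO2. Then MTT for 3 h, formazan taken up in DMSO, absorbance read at 570 nm. EC50 by nonlinear regression of the concentration–response curve.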

[3] = Selectivity index, ratio of EC50 for HEK293T cells to IC50 for blood stage of chloroquine-resistant Plasmodium falciparum W2 infected in human RBC; format: functional, HEK-293T
Outline: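 Ratio of two values. EC50: HEK293T cells seeded the previous day in RPMI 1640/10% FBS, given serial DMSO-diluted compound for 48 h at 37 °C, 5% CO2, then MTT for 3 h; formazan read at 570 nm and EC50 fitted by nonlinear regression. IC50: 48 h W2 blood-stage growth in human RBCs, scored by YOYO-1 flow cytometry.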

[4] = tested on: Plasmodium falciparum; test: Antiplasmodial activity against blood stage of chloroquine-resistant Plasmodium falciparum W2 infected in human RBC assessed as parasite growth inhibition after 48 hrs by flow cytometric analysis; format: functional, organism-based; conditions: W2, 48 h
[5] = tested on: Plasmodium berghei; test: Potency index, ratio of primaquine IC50 to compound IC50 for liver stage of Plasmodium berghei infected in human HuH7 cells; format: functional, Huh-7
[6] = tested on: Liver microsomes; test: Metabolic stability in rat liver microsomes assessed as compound remaining at 1 uM after 6 hrs by HPLC analysis in absence of NADPH-regenerating system; format: ADME, Microsome
Outline: (§1)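 Compound at 1 μM incubated at 37 °C with pooled rat liver microsomes (0.2 mg protein/mL) in 10 mM phosphate buffer, pH 7.4. Reaction started with NADPH-regenerating system A (NADP+, glucose 6-phosphate, MgCl2) plus B (glucose 6-phosphate dehydrogenase); no-cofactor runs used water instead. Remaining compound measured after 6 h by RP-18 HPLC in acetonitrile/water 25:75, 1 mL/min.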

[7] = Metabolic stability in rat liver microsomes assessed as compound remaining at 1 uM after 6 hrs by HPLC analysis in presence of NADPH-regenerating system; format: ADME, Microsome; conditions: read-out: Stability; outline: as §1
[8] = tested on: Plasmodium falciparum; test: Inhibition of Plasmodium falciparum cytochrome bc1 complex using decylubiquinol as substrate at <= 10 uM by UV-visible spectrophotometric analysis
[9] = tested on: Plasmodium falciparum; test: Antiplasmodial activity against Plasmodium falciparum 3D7 transfected with yeast GFP-tagged DHODH assessed as parasite growth inhibition; format: functional, organism-based
[10] = tested on: Plasmodium falciparum; test: Antiplasmodial activity against Plasmodium falciparum 3D7 assessed as parasite growth inhibition; format: functional, organism-based
[11] = tested on: Huh-7; test: Cytotoxicity against human HuH7 cells assessed as cell viability up to 5 uM by AlamarBlue assay; format: cell-based
Outline: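 Huh-7 hepatoma cells in RPMI 1640 with 10% FCS, nonessential amino acids, glutamine and 10 mM HEPES pH 7, kept at 37 °C, 5% CO2. Treated as in the liver-stage infection assay. Viability read by AlamarBlue per manufacturer's protocol.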

[12] = Inhibition of hemozoin-like crystal formation after 5 days; format: functional; conditions: 120 h
Outline: (§2)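 Hemozoin-like crystal stock sonicated 3 min and diluted in broth to 2 μM final (heme equivalents). Compounds from 25 mM DMSO stocks were 0.22-μm filtered and dosed at 0–1000 μM final. Incubated 37 °C, 5% CO2, 5 days, then scored for presence or absence of crystal growth. Run in triplicate.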

[13] = Inhibition of hemozoin-like crystal formation at 1 to 1000 uM after 5 days; format: functional; outline: as §2
[14] = Chemical stability in aqueous buffer at pH 7.4 at 37 degC measured for 10 days; format: physicochemical; conditions: pH 7.4, 240 h
Outline: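 Stability tested by holding compound in aqueous buffer at pH 7.4 (and pH 0.3) at 37 °C for 10 days.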

[15] = tested on: Liver microsomes; test: Drug metabolism in rat liver microsomes assessed as quinoline metabolite formation through N-dealkylation of compound after 6 hrs by mass spectrophotometric analysis; format: ADME, Microsome

Compound	IC50 [1] [µM]	EC50 [2] [µM]	Selectivity Index [3]	IC50 [4] [µM]	Stability [6]	remaining at 6 h, 1 µM [7] [%]	Activity [11]	other results
Clc1ccc2/c(=N/c3ccc(Br)cc3)ccn(CCCN3CCCCC3)c2c1	3.01	> 100	>1351	0.074				
c1ccc(-c2ccc(/N=c3\ccn(CCCN4CCCCC4)c4cc(-c5cnc6ccccc6c5)ccc34)cc2)cc1	0.71	7.68	143	0.0537				Ratio IC50 [5]: > 10
CCN(CC)CCn1cc/c(=N\c2ccc(-c3ccccc3)cc2)c2ccc(Cl)cc21		37.1	74	0.498	Stable	68		
CCN(CC)CCCCn1cc/c(=N\c2ccc(-c3ccccc3)cc2)c2ccc(Cl)cc21	2.65	> 100	>1479	0.0676	Stable	62.7		inhibition [8]: inactive; IC50 [9]: 0.0683 µM; IC50 [10]: 0.0647 µM
Clc1ccc2/c(=N/c3ccc(-c4ccccc4)cc3)ccn(CCCN3CCCCC3)c2c1		41.8	290	0.144				IC50 [9]: 0.0523 µM; IC50 [10]: 0.0737 µM
Clc1ccc2/c(=N/c3ccc(Oc4ccccc4)cc3)ccn(CCCN3CCCCC3)c2c1		30.6	191	0.16	Stable	73	Non-toxic	MIC [12]: 500 µM (≈ 236 µg/mL)
CCN(CC)CCCn1cc/c(=N\c2ccc(-c3ccccc3)cc2)c2ccc(C(F)(F)F)cc21		> 100	>694	0.144				
Clc1ccc2/c(=N/c3ccc(-c4ccccc4)cc3)ccn(CCN3CCCC3)c2c1	3.46	> 100	>900	0.111				IC50 [9]: 0.186 µM; IC50 [10]: 0.177 µM
Cc1ccc(/N=c2\ccn(CCCN3CCCCC3)c3cc(Cl)ccc23)cc1		> 100	>302	0.331				
FC(F)(F)c1ccc2/c(=N/c3ccc(-c4ccccc4)cc3)ccn(CCN3CCCC3)c2c1		> 100	>442	0.226	Stable	79	Non-toxic	inhibition [13]: inactive
CCN(CC)CCn1cc/c(=N\c2ccc(-c3ccccc3)cc2)c2ccc(C(F)(F)F)cc21	4.61	38.5	73	0.525	Stable	80.4	Non-toxic	inhibition [13]: inactive
Clc1ccc2c(c1)/c(=N/c1ccc(-c3ccccc3)cc1)ccn2CCCN1CCCCC1		21.8	219	0.0997	Stable	75	Non-toxic	Stability [14]: Stable; MIC [12]: 1000 µM (≈ 456 µg/mL); Drug metabolism [15]: Active
CCN(CC)CCCCn1cc/c(=N\c2ccc(-c3ccccc3)cc2)c2ccc(C(F)(F)F)cc21		> 100	>1988	0.0503	Stable	81.5		
FC(F)(F)c1ccc2c(c1)/c(=N/c1ccc(-c3ccccc3)cc1)ccn2CCCN1CCCCC1		23.7	38	0.631			Non-toxic	MIC [12]: 1000 µM (≈ 490 µg/mL)
CCN(CC)CCCC(C)Nc1ccnc2cc(Cl)ccc12 (stereo not given) [CHLOROQUINE]								MIC [12]: 125 µM (≈ 40 µg/mL)
Clc1ccc2/c(=N/c3ccccc3)ccn(CCCN3CCCCC3)c2c1		> 100	>366	0.273			Non-toxic	inhibition [13]: inactive
GENTAMICIN								inhibition [13]: inactive
CCN(CC)CCCn1cc/c(=N\c2ccc(-c3ccccc3)cc2)c2ccc(Cl)cc21		> 100	>662	0.151				
Fc1ccc(/N=c2\ccn(CCCN3CCCCC3)c3cc(Cl)ccc23)cc1	4.78	> 100	>271	0.369			Non-toxic	inhibition [13]: inactive
Fc1ccc(-c2ccc3/c(=N/c4ccc(-c5ccccc5)cc4)ccn(CCCN4CCCCC4)c3c2)cc1	2.07	7.63	138	0.0554			Non-toxic	MIC [12]: 500 µM (≈ 258 µg/mL)
c1ccc(-c2ccc(/N=c3\ccn(CCCN4CCCCC4)c4cc(Nc5ccccn5)ccc34)cc2)cc1	0.44	7.34	21	0.357				Ratio IC50 [5]: > 10
Clc1ccc(/N=c2\ccn(CCCN3CCCCC3)c3cc(Cl)ccc23)cc1	2.7	> 100	>386	0.259			Non-toxic	inhibition [13]: inactive
Fc1ccc(-c2ccc3/c(=N/c4ccccc4)ccn(CCCN4CCCCC4)c3c2)cc1	1.39	> 100	>463	0.216				
FC(F)(F)c1ccc2/c(=N/c3ccc(-c4ccccc4)cc3)ccn(CCCN3CCCCC3)c2c1		56.8	158	0.36	Stable	65		IC50 [9]: 0.195 µM; IC50 [10]: 0.136 µM
